Laboratory results taken from ChEMBL document CHEMBL1132709, “Novel cyclopropapyrroloindole derivative (AT-3510) bearing methoxycarbonyl and trifluoromethyl groups” (J Med Chem, 1999).
Converted amounts (≈) assume the structure as drawn.

Columns and labels:
Mus musculus [1] = assay: In vivo antitumor activity (0.800 mg/kg) is the measure of tumor growth inhibition of human tumor xenograft NUGC-3 (stomach) implanted sc in mice.; format: functional
Outline: (§1)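 Tumor fragments (2–3 mm3) implanted sc into female BALB/cA Jcl-nu mice on day 0; single iv dose given once tumor volume reached about 100 mm3. Read-out is maximum tumor growth inhibition, as percentage versus untreated group.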

Mus musculus [2] = assay: In vivo antitumor activity (0.845 mg/kg) is the measure of tumor growth inhibition of human tumor xenograft DLD-1 (colon) implanted sc in mice.; format: functional; outline: as §1
Mus musculus [3] = assay: In vivo antitumor activity (0.845 mg/kg) is the measure of tumor growth inhibition of human tumor xenograft HCT116 (colon) implanted sc in mice.; format: functional; outline: as §1
Mus musculus [4] = assay: In vivo antitumor activity is the measure of tumor growth inhibition of Colon 26 murine […] cells.; format: functional
Outline: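 Colon 26 cells (10^6/mouse) inoculated sc into male CDF1 mice on day 0; single iv dose on day 7. Tumor growth inhibition expressed as percentage versus untreated group.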

Mus musculus [5] = assay: In vivo concentration required to inhibit the Colon 26 murine […] cell growth by 50%; format: functional
[6] = Ratio between max dose within 10% body weight loss and tumor growth inhibition; format: functional
Outline: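 Ratio of maximum dose within 10% body weight loss to the dose giving 50% tumor growth inhibition, in sc Colon 26-bearing mice dosed iv.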

Mus musculus [7] = assay: In vivo antitumor activity (0.25 mg/Kg) is the measure of tumor growth inhibition of colon 26 murine […] cells.; format: functional
Outline: (§2)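 Colon 26 cells (10^6/mouse) inoculated sc into male CDF1 mice on day 0; drug given iv on day 7. Read-out is percentage tumor growth inhibition versus the untreated group.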

HeLa = assay: Concentration required to inhibit the growth of HeLaS3 human uterine cervix carcinoma cells by 50%; format: functional, cell-based
Mus musculus [8] = assay: In vivo antitumor activity (0.5 mg/Kg) is the measure of tumor growth inhibition of colon 26 murine […] cells.; format: functional; outline: as §2
Mus musculus [9] = assay: In vivo antitumor activity (0.125 mg/Kg) is the measure of tumor growth inhibition of colon 26 murine […] cells.; format: functional; outline: as §2
P338 = assay: In vitro concentration required to inhibit the growth of […] murine leukemia cells by 50%; format: functional, cell-based; conditions: Mus musculus
Mus musculus [10] = assay: In vivo antitumor activity (0.25 mg/Kg) is the measure of increase in life span of mice bearing P388 murine leukemia cells; 2/2 cured mice (>60-day survivors); format: functional, organism-based

Compound COC(=O)c1c(C(F)(F)F)[nH]c2c(OC(=O)N3CCN(C)CC3)cc3c(c12)[C@H](CCl)CN3C(=O)c1cc2cc(NC(=O)c3cc4ccccc4cn3)ccc2[nH]1 has a TGI (Mus musculus [1]) of 97%, a TGI (Mus musculus [2]) of 76% and a TGI (Mus musculus [3]) of 77%. For the same compound, the TGI (Mus musculus [4]) was 93%, the TGI50 (Mus musculus [5]) was 0.082 mg/kg and the Ratio [6] was 6.1.
Compound COC(=O)c1c(C(F)(F)F)[nH]c2c(OC(=O)N3CCN(C)CC3)cc3c(c12)[C@H](CCl)CN3C(=O)c1cc2cc(NC(=O)c3cc4c(OC)c(OC)c(OC)cc4cn3)ccc2[nH]1 has a TGI (Mus musculus [4]) of 89%, a TGI50 (Mus musculus [5]) of 0.13 mg/kg and a Ratio [6] of 3.9.
COC(=O)c1c(C(F)(F)F)[nH]c2c(OC(=O)N3CCN(C)CC3)cc3c(c12)[C@H](CCl)CN3C(=O)c1cc2cc(NC(=O)c3cc4ccc(OC)cc4o3)ccc2[nH]1 gave a TGI (Mus musculus [4]) of 89%, a TGI50 (Mus musculus [5]) of 0.108 mg/kg and a Ratio [6] of 4.6.
In the case of COC(=O)c1c(C(F)(F)F)[nH]c2c(OC(=O)N3CCN(C)CC3)cc3c(c12)[C@H](CCl)CN3C(=O)c1cc2cc(NC(=O)c3cc4cc(OC)c(OC)c(OC)c4o3)ccc2[nH]1, the TGI (Mus musculus [4]) is reported as 90%, the TGI50 (Mus musculus [5]) is reported as 0.0533 mg/kg and the Ratio [6] is reported as 4.5.
For COC(=O)c1c(C(F)(F)F)[nH]c2c(O)cc3c(c12)[C@H](CCl)CN3C(=O)c1cc2cc(NC(=O)c3cc4ccc(OC)cc4cn3)ccc2[nH]1, the TGI (Mus musculus [7]) was 82% and the IC50 (HeLa) was 0.11 ng/mL (≈ 0.159 nM).
Work on COC(=O)c1c(C(F)(F)F)[nH]c2c(O)cc3c(c12)[C@H](CCl)CN3C(=O)c1cc2cc(NC(=O)c3cc4c(OC)c(OC)c(OC)cc4[nH]3)ccc2[nH]1 yielded a TGI (Mus musculus [8]) of 95% and an IC50 (HeLa) of 0.94 ng/mL (≈ 1.27 nM).
With COC(=O)c1c(C(F)(F)F)[nH]c2c(OC(=O)N3CCN(C)CC3)cc3c(c12)[C@H](CCl)CN3C(=O)c1cc2cc(NC(=O)c3cc4cc(OC)ccc4o3)ccc2[nH]1.Cl the TGI (Mus musculus [4]) was 86%, the TGI50 (Mus musculus [5]) was 0.148 mg/kg and the Ratio [6] was 6.8.
Work on COC(=O)c1c(C(F)(F)F)[nH]c2c(OC(=O)N3CCN(C)CC3)cc3c(c12)[C@H](CBr)CN3C(=O)c1cc2cc(OC)c(OC)c(OC)c2[nH]1 yielded a Ratio [6] of 11.7.
Work on COC(=O)c1c(C(F)(F)F)[nH]c2c1[C@@]13C[C@@H]1CN(C(=O)c1cc4cc(NC(=O)c5cc6ccccc6o5)ccc4[nH]1)C3=CC2=O yielded a Ratio [6] of 4.3.
For COC(=O)c1c(C(F)(F)F)[nH]c2c(O)cc3c(c12)[C@H](CCl)CN3C(=O)c1cc2cc(NC(=O)c3cc4ccccc4cn3)ccc2[nH]1 (racemic), the TGI (Mus musculus [7]) was 82% and the IC50 (HeLa) was 0.24 ng/mL (≈ 0.363 nM).
In the case of COC(=O)c1c(C(F)(F)F)[nH]c2c(O)cc3c(c12)[C@H](CCl)CN3C(=O)c1cc2cc(NC(=O)c3cc4cccc(OC)c4o3)ccc2[nH]1 (racemic), the TGI (Mus musculus [8]) is reported as 96% and the IC50 (HeLa) is reported as 0.51 ng/mL (≈ 0.749 nM).
Work on COC(=O)c1c(C(F)(F)F)[nH]c2c(O)cc3c(c12)[C@H](CCl)CN3C(=O)c1cc2cc(NC(=O)c3ccc4ccccc4c3)ccc2[nH]1 (racemic) yielded a TGI (Mus musculus [8]) of 84% and an IC50 (HeLa) of 0.22 ng/mL (≈ 0.333 nM).
COC(=O)c1c(C(F)(F)F)[nH]c2c(O)cc3c(c12)[C@H](CCl)CN3C(=O)c1cc2cc(NC(=O)c3cc4cc(OC)c(OC)c(OC)c4o3)ccc2[nH]1 (racemic) showed a TGI (Mus musculus [9]) of 74% and an IC50 (HeLa) of 0.17 ng/mL (≈ 0.229 nM).
In the case of COC(=O)c1c(C(F)(F)F)[nH]c2c1[C@@]13C[C@@H]1CN(C(=O)c1cc4cc(NC(=O)c5cc6ccccc6o5)ccc4[nH]1)C3=CC2=O (racemic), the IC50 (P338) is reported as 0.53 ng/mL (≈ 0.862 nM).
COC(=O)c1c(C(F)(F)F)[nH]c2c(O)cc3c(c12)[C@H](CCl)CN3C(=O)c1cc2cc(NC(=O)c3cc4c(OC)cccc4o3)ccc2[nH]1 (racemic) showed a TGI (Mus musculus [8]) of 83% and an IC50 (HeLa) of 0.87 ng/mL (≈ 1.28 nM).
Compound COC(=O)c1c(C(F)(F)F)[nH]c2c(O)cc3c(c12)[C@H](CCl)CN3C(=O)c1cc2cc(OC)c(OC)c(OC)c2[nH]1 (racemic) has an IC50 (HeLa) of 0.25 ng/mL (≈ 0.43 nM).
Work on COC(=O)c1c(C(F)(F)F)[nH]c2c(O)cc3c(c12)[C@H](CCl)CN3C(=O)c1cc2cc(NC(=O)c3cc4cc(OC)c(OC)c(OC)c4[nH]3)ccc2[nH]1 (racemic) yielded a TGI (Mus musculus [7]) of 83% and an IC50 (HeLa) of 0.2 ng/mL (≈ 0.27 nM).
With COC(=O)c1c(C(F)(F)F)[nH]c2c1[C@@]13C[C@@H]1CN(C(=O)c1cc4cc(NC(=O)c5cc6ccccc6[nH]5)ccc4[nH]1)C3=CC2=O (racemic) the ILS (Mus musculus [10]) was 2/2 cured mice (>60-day survivors) and the IC50 (P338) was 0.86 ng/mL (≈ 1.4 nM).
